Bioassay records (PubChem BioAssay)
In the library only some 2.3% were active in any assay of this set; here they are far more common.
Calpain2 inh: inhibitors of pig calpain II. purified calpain II, fluorogenic peptide substrate, 30 min. actives 0.37% (n = 220,000). inhibition, % at 16 µM;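 active = inhibition above about 50%, limit read from the data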
NPY1 pot ag: potentiators or agonists of human neuropeptide Y receptor Y1; activation, % at 3.6 µM; P25929; NPY-Y1 expressing cells, potentiator/agonist activation; AID 1304; actives 0.37% (n = 220,000); in the data active = activation above about 33%, passing the limit was not always enough;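 note: cells stimulated with NPY at EC10 then isoproterenol at EC100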
Target sequence (P25929 whole entry, looked up): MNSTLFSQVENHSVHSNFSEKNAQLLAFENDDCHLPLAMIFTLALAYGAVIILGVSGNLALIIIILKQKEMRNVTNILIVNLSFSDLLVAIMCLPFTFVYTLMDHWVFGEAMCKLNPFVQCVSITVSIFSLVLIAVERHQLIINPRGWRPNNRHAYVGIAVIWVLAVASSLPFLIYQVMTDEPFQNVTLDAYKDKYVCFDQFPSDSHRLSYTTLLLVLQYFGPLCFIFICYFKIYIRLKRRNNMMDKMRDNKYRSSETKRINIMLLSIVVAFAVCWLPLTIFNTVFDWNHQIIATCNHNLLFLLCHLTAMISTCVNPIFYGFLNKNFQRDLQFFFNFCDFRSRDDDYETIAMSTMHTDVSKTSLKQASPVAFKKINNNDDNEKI
NPY-Y1 antag: NPY-Y1 (human) receptor antagonism; P25929; HEK293-CNG Y1 cells, membrane potential fluorescence; NPY at EC95, then isoproterenol; inhibition, % at 3.6 µM; actives 1% (n = 200,000); AID 1040;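 active = inhibition above the campaign mean inhibition of all tested compounds plus 3 SD, cut at about 20% in these data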
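Assay system: HEK293 cells with Y1 receptor plus CNG channel | Probe or stimulus: NPY (25 nM), isoproterenol (1 µM), Ro 20-1724 (25 µM) | Timing: Compound incubation 1 h at room temperature, readout 45 min post-stimulation | Measured by: Membrane-potential fluorescent dye readout | Benchmarks: High control isoproterenol alone, low control NPY with isoproterenol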
NPY Y2 blocker: antagonists of human neuropeptide Y receptor Y2 | P49146 | NPY-Y2 expressing cells, antagonist mode | inhibition, % at 2.7 µM | actives 0.99% (n = 140,000) | AID 793; in the data active = inhibition above about 17%
Tb hexokinase: blocks Trypanosoma brucei hexokinase 1 activity; recombinant TbHK1, G6PDH-coupled NADH A340; inhibition, % at 10 µM; actives 0.11% (n = 220,000);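 active = inhibition of 50% or more in the single-dose primary screen; inactive = inhibition below 50%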
NPY2 pot ag: human NPY-Y2 potentiation or agonism, primary screen | actives 0.45% (n = 220,000) | cells expressing NPY-Y2, potentiator/agonist read-out | P49146 | activation, % at 3.6 µM; in the data active = activation above about 27%;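 note: cells stimulated with NPY near EC25 plus isoproterenol at EC100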
Numbers stand for hits; 0 = inactive; - = no result given.

SMILES	Calpain2 inh	NPY1 pot ag	NPY-Y1 antag	NPY Y2 blocker	Tb hexokinase	NPY2 pot ag
CCN(CC)c1nc2ccccc2c(N)c1-c1ccccc1	0	0	29	23	0	0
Cc1ccccc1N(CC(=O)N/N=C/c1ccc(N(C)C)cc1)C(=O)c1ccccc1	0	0	0	0	0	0
CCN(CC)CCNC(=S)Nc1ccc2nc(N3CCCC3)cc(C)c2c1	0	0	0	-	0	0
Nc1c2c(nc3ccccc13)CCCC2	0	0	0	0	0	0
COC(=O)[C@@]1(Cc2ccccc2)[C@H]2c3cc(C(=O)N4CCCC4)n(Cc4ccsc4Br)c3C[C@H]2CN1C(=O)c1ccccc1	0	0	49	23	0	0
Cc1ccc(C2OC(=O)c3ccccc32)cc1 (configuration not stated)	0	0	0	0	0	0
CSc1nc(Cl)c(Cc2ccc(OC(C)C)cc2)c(N(C)C)n1	0	0	48.8	30.0	0	0
CCOC(=O)N1CCN(c2ccc(C(=O)c3cccc(F)c3)cc2)CC1	58	0	0	0	0	0
CC(=O)c1cccc(NC(=O)COC(=O)[C@@H](NC(=O)OCc2ccccc2)C(C)C)c1	0	0	0	0	0	0
CC(C)Cn1c(N)c(C(=O)COC(=O)CCc2nc3ccccc3s2)c(=O)n(C)c1=O	0	0	20	-	0	0
Cc1[nH]nc(-c2ccc(O)cc2O)c1-c1ccc(Cl)cc1	0	0	0	0	0	48
COc1ccc(Cc2[nH]n3c(=O)cc(C(C)C)nc3c2-c2ccccc2)cc1	0	0	0	-	0	0
Nc1nc(-c2ccccc2)c(N=Nc2cccnc2)s1	0	65.3	0	-	0	57.3
O=C(COC(=O)CCSc1ccc(Cl)cc1)NCc1ccc(Cl)cc1	0	0	0	0	0	0
CCOC(=O)C(=CNc1ccc(C)cc1C)C(=O)OCC	0	0	0	0	0	0
Cc1ccc2sc(N(CCCN(C)C)C(=O)c3nc4ccccc4s3)nc2c1C	0	0	0	-	0	0
COc1cccc(NC(=O)C(c2ccccc2)N2CCCCC2)c1 (configuration not stated)	0	0	0	-	0	0
O=C(Nc1cc(Cl)cc(Cl)c1)C(c1ccccc1)N1CCCCC1 (configuration not stated)	0	0	30	20	0	0
Cc1c(C(=O)NCc2ccccc2)oc2ccc(S(=O)(=O)N3CCCC3)cc12	0	0	0	0	0	0
O=C(Nc1ccc(Oc2c(F)c(F)c(F)c(F)c2F)cc1)OC1CCN2Cc3ccccc3N=C12 (configuration not stated)	0	0	-	-	0	0
CN(c1cccc(Cl)c1)S(=O)(=O)c1cccc(C(=O)Nc2nc3ccccc3[nH]2)c1	0	0	30	27	0	0
Cc1ccc(C(=O)Nc2ccc(S(=O)(=O)NCc3ccco3)cc2)cc1	0	0	0	0	0	0
C[C@H]1CC[C@@]2(O[C@H](CCO)C[C@@H](O)[C@@H]2O)O1	0	0	0	-	0	0
Clc1ccccc1-c1ccc(CN2CCN(c3ccccc3)CC2)o1	0	0	23	28	0	0
COCC1CCCN(Cc2cn(-c3ccccc3)nc2-c2ccc3c(c2)OCO3)C1 (configuration not stated)	0	65	0	-	0	96
SMILES	Calpain2 inh	NPY1 pot ag	NPY-Y1 antag	NPY Y2 blocker	Tb hexokinase	NPY2 pot ag
COc1ccc(S(=O)(=O)N2CCN(CCO)CC2)cc1-c1nnc2c3ccccc3c(C)nn12	0	0	0	0	0	0
COc1ccc(CNCc2cccc(Oc3ccccc3)c2)cc1	0	0	21	-	0	0
CCOC(=O)C(=CNc1ccc(Cl)cn1)C(=O)OCC	0	0	-	-	0	0
CCC(C)NC(=O)CCC(=O)Nc1ccc2nc(N3CCOCC3)cc(C)c2c1 (configuration not stated)	0	84	0	0	0	93
Cc1ccc(SCc2[nH]nc3c2C(c2ccco2)C(C#N)=C(N)O3)cc1 (configuration not stated)	0	0	106	127	0	0
CC1CC(=O)N(c2ccc(Br)cc2)C(=O)C1	0	0	-	-	0	0
COc1cc(C2=NOC(C(=O)NCc3cccs3)C2)cc(OC)c1OC (configuration not stated)	0	0	0	0	0	0
COc1ccc(NC(=O)C2CCCN2C(=O)OC(C)(C)C)cc1 (configuration not stated)	0	0	0	-	0	0
CCc1[nH]nc2c1C(c1ccc(C)o1)C(C#N)=C(N)O2 (configuration not stated)	0	0	0	-	0	0
CC(C)CCN(C(=O)Nc1ccccc1)C(C)c1cccs1 (configuration not stated)	51	0	0	0	0	0
CC1CC(=O)NN=C1c1ccc(NCCO)c([N+](=O)[O-])c1 (configuration not stated)	0	0	78	78	0	0
O=C(NCc1ccccc1Cl)C1CCCN(c2nc3ccsc3c(=O)s2)C1 (configuration not stated)	53	0	0	-	0	0
CCOC(=O)CC1C(=O)NCCN1C(=O)c1cc2c(=O)n3cccc(C)c3nc2s1 (configuration not stated)	0	0	0	0	0	0
Cc1cc2ncn(-c3ncnc4sc(C)c(C)c34)c2cc1C	0	0	0	0	0	0
CCOC(=O)/C(C#N)=C1\SS/C(=C(/C#N)C(=O)OCC)S1	0	0	-	-	0	0
Cc1ccc(Nc2nc(-c3ccc(O)c(O)c3)cs2)nc1	0	44	0	-	0	51
CC1CCN(c2nc(CN3CCCCC3)nc3scc(-c4ccccc4)c23)CC1	0	0	41	47	0	0
CCc1cc2c(=O)c(-c3nc(C)cs3)coc2cc1OC(C)C(=O)NCCO (configuration not stated)	54.7	0	0	0	0	0
N=c1c2c(-c3ccccc3)c(-c3ccccc3)n(Cc3ccco3)c2ncn1CCN1CCOCC1	0	0	42	43	0	0
Cc1ccc2c(CC(=O)Nc3cccc(S(=O)(=O)N4CCOCC4)c3)coc2c1	51	0	0	-	0	0
Cc1ccc(CN(C)C(=O)c2cc(COc3ccc(F)cc3Cl)on2)o1	0	0	20.2	-	0	0
CCOC(=O)/C(=N\Nc1ccccc1)P(=O)(c1ccccc1)c1ccccc1	0	0	-	-	0	0
Cc1n[nH]c(=S)n1/N=C/c1ccccc1OCc1ccc(Cl)cc1	0	0	28	88	0	0
O=C(CCC1CCCCC1)Nc1ccc(C(=O)c2ccncc2)cc1	51	0	0	-	0	0
Cc1cc(C)nc(N2CCCC(C(=O)Nc3ccc4c(c3)OCO4)C2)n1 (configuration not stated)	0	0	0	0	0	0
SMILES	Calpain2 inh	NPY1 pot ag	NPY-Y1 antag	NPY Y2 blocker	Tb hexokinase	NPY2 pot ag
O=C(COC(=O)c1ccccc1O)Nc1cccnc1Cl	0	0	0	0	0	0
COc1ccc(C2=Nn3c(nnc3C3CCCCC3)SC2)cc1OC	0	0	27	58	0	0
COc1ccc(OC)c(-c2[nH]nc3c2C(c2ccco2)C(C#N)=C(N)O3)c1 (configuration not stated)	0	0	48.1	28.2	0	0
O=S(=O)(Cc1cc(Oc2ccccc2)nc(-c2ccccc2)n1)c1ccccc1	-	0	22	21	0	0
O=C(CSc1nnc(-c2ccccc2)n1-c1ccccc1)c1cccs1	0	49	0	0	0	31
Cc1nn(C)c(Cl)c1C(=O)NCC(=O)Nc1ccc(C(C)C)cc1	0	0	0	-	0	0
CC(=O)NC(Nc1c(C)n(C)n(-c2ccccc2)c1=O)C(Cl)(Cl)Cl (configuration not stated)	0	0	0	-	0	0
